Laboratory results as given in the EternaBench riboswitch data.

Tested on: MS2 coat protein
Experiment: apparent Kd, MS2 coat protein; higher = weaker binding; RNA-MaP array; tryptophan 2.4 mM where present
In short: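 The apparent Kd comes from binding curves fitted cluster by cluster, filtered, and summarised as a median. Those curves followed SNAP-549-labelled MS2 coat protein from 0.7 or 1.5 nM, doubling to 3 µM, on Illumina sequencing-chip clusters where stalled E. coli RNA polymerase had transcribed the designs, without and then with constant ligand. The buffer was 100 mM Tris-HCl pH 7.5, 80 mM KCl, 4 mM MgCl2, BSA, DTT, yeast tRNA and Tween-20, and green signal was normalised to red-channel RNA signal and control-cluster median Fmax.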

[1] = designed as: ON switch for tryptophan, no ligand
[2] = ligand present: tryptophan, designed as: ON switch for tryptophan
[3] = designed as: OFF switch for tryptophan, no ligand
[4] = ligand present: tryptophan, designed as: OFF switch for tryptophan

Sequence	apparent Kd [1] [nM]	apparent Kd [2] [nM]	apparent Kd [3] [nM]	apparent Kd [4] [nM]
CCGCACAUGAGGAUCACCCAUGUCCGGGUUCGAGGACCGGUACGGCCGCCACUCGGACAUGUGCGCCCUUCAUGCACUGUAUAAA	129	60.9	–	–
ACAUGAGGAUCACCCAUGUGAAGCAGGGUACGAGGACCGGUACGGCCGCCACUCGAGCAUUAUACCGAGUGAAUGGCAACGAUGU	–	–	15.7	17
UAAACUACACAUGAGGAUCACCCAUGUGGCCGAGGACCGGUACGGCCGCCACUCGUGUGUUAAUAAAAGAACUGCAAAGUUCCUU	295	86.1	–	–
GGGUGGUAGGCGGCCGCCACUGAUUUUCAUAUAUAUAUAACAUGAGGAUCACCCAUGUAGAUAUGCAGGACCGGGCCUGUUGUUU	36.5	30.4	–	–
UCGUUUUAGUCGGCCGCCACUGAACUCAUGUUCAACAUGAGGAUCACCCAUGUACCUUAUUUUAACAGGACCGGGACGUAAUAGA	–	–	123	97.5
GGAUUACGAAAGUAGUCCAUCAAGUUCGAGCGAGGACCGGUACGGCCGCCACUCGAACAUGAGGAUCACCCAUGUAGCGAAAGCU	284	255	–	–
GGUUACUCUACGGCCGCCACUGGGCAUGUAAAUAACAUGAGGAUCACCCAUGUGGAAUAAAAUUACAGGACCGGGUAGUGUAACC	254	40.2	–	–
GUAUUAACAAAAGUUGAUACAGUGGGUGAACGAGGACCGGUACGGCCGCCACUCGGACAUGAGGAUCACCCAUGUCCAUGUGAAA	–	–	17.2	27.2
AACAUGAGGAUCACCCAUGUCCUCGUGUUCCGAGGACCGGUACGGCCGCCACUCGGUCCUCGCGAGGAUGGUCAAAGACUAUCCA	97.4	170	–	–
AUAAUAAUACAUGAGGAUCACCCAUGUAUGCGAGGACCGGUACGGCCGCCACUCGACCUCAUGCAUACAUGAGGAUCACCCAUGU	32.5	62	–	–
CGAUAUGGGACGGCCGCCACUAUUAUGUAACAAAAUAAACAUGAGGAUCACCCAUGUACAUGGGAUAGGACCGGGUCCUAUAACG	32.4	19.9	–	–
GAUAUGGAAACAUGUCAGAUCCUUACCGGUCGAGGACCGGUACGGCCGCCACUCGCAAAUAUUGUACAUGAGGAUCACCCAUGUA	–	–	13.1	13.6
UAUAUAUAUCACUAACUGUUCUUGAGGUCUCGAGGACCGGUACGGCCGCCACUCGUGCCGCCUCACAUGAGGAUCACCCAUGUCC	–	–	53.7	57
UAUCUACAUAUAUAGGUUAUUCGAUUAUUUCGAGGACCGGUACGGCCGCCACUCGUUAACAUAUACAUGAGGAUCACCCAUGUUA	15.4	14.5	–	–
GCAUCCUAGUCGGCCGCCACUGGUACGAACACCUUCACCCGUGUGCACAUGAGGAUCACCCAUGUCAGGACCGGGACUAGGAUGC	9.36	9.66	–	–
ACAUGAGGAUCACCCAUGUACAUCACCCGACGAGGACCGGUACGGCCGCCACUCGGGUAUAUAUAUACAUCGGGUGAUUUUACGU	18.5	18	–	–
UGAUACCAGUCGGCCGCCACUAUGCUAGAUACUAGCAAUAAAGGGCGACAUGAGGAUCACCCAUGUAGGACCGGGACUGGUAUCU	–	–	11.2	14.8
AAUACCGGUCCUCGAAGGUGAUCCUCAUAACGAGGACCGGUACGGCCGCCACUCGAUAACAUGAGGAUCACCCAUGUAAUAAUAA	–	–	187	138
AGAUUCGACACGGCCGCCACUCGUGCCGGAUUACCGAGUGUCGAACAUGAGGAUCACCCAUGUACGAGGACCGGGUGUUGAGUCU	–	–	37.7	262
AGAUUCGACACGGCCGCCACUUGUGGUGGAUUAUCCAGUGUCGAACAUGAGGAUCACCCAUGUACAAGGACCGGGUGUUGAGUCU	–	–	90.4	282
